In ChEMBL document CHEMBL3232963, “Discovery of a potent and selective α3β4 nicotinic acetylcholine receptor antagonist from an α-conotoxin synthetic combinatorial library” (J Med Chem, 2014):
Bridge positions count the residues as written; N and C are the ends. Square brackets hold non-standard residues; d marks the D form. Peptide text beside a SMILES is read from it. Nle = CCCC[C@H](N)C(=O)O; Nva = CCC[C@H](N)C(=O)O; Abu = CC[C@H](N)C(=O)O

target: Neuronal acetylcholine receptor; alpha3/beta4 (Rattus norvegicus) (UniProt P04757+P12392); experiment: Antagonist activity at rat alpha3beta4 nAChR expressed in HEK293 cells assessed as inhibition of epibatadine-induced effect at 10 uM after 30 mins by fluorescent membrane potential assay relative to mecamylamine; assay type: cell-based
In short: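 Rat α3β4 nAChR stably expressed in HEK293 cells; crude, SPE-desalted individual peptides tested at 10 μM in HBSS with membrane potential blue dye, 30 min at 37 °C. Fluorescence change read after epibatidine (0.1 μM). Percent inhibition set against 10 μM mecamylamine taken as 100%.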

Row | Compound | inhibition [%]
1 | CCCC[C@@H]1NC(=O)[C@H](CC2C=Nc3ccccc32)NC(=O)[C@H]([C@H](C)CC)NC(=O)[C@@H]2CSSC[C@H](NC(=O)CN)C(=O)N[C@@H](CSSC[C@@H](C(=O)O)NC(=O)[C@@H]3CCCN3C1=O)C(=O)N[C@@H](CO)C(=O)N[C@@H](CCCC)C(=O)N1CCC[C@H]1C(=O)N[C@@H](CC)C(=O)N2 (stereo not given in full) | 51.4
2 | CCCC[C@@H]1NC(=O)[C@H](Cc2c[nH]c3ccccc23)NC(=O)[C@H]([C@H](C)CC)NC(=O)[C@@H]2CSSC[C@H](NC(=O)CN)C(=O)N[C@@H](CSSC[C@@H](C(=O)O)NC(=O)[C@H](Cc3ccc(O)cc3)NC1=O)C(=O)N[C@@H](CO)C(=O)N[C@@H](CCCC)C(=O)N1CCC[C@H]1C(=O)N[C@@H](CC)C(=O)N2 | 68.6
3 | CCCC[C@@H]1NC(=O)[C@H](CC2C=Nc3ccccc32)NC(=O)[C@H]([C@H](C)CC)NC(=O)[C@@H]2CSSC[C@H](NC(=O)CN)C(=O)N[C@@H](CSSC[C@@H](C(=O)O)NC(=O)[C@@H]3CCCN3C1=O)C(=O)N[C@@H](CO)C(=O)N[C@@H](Cc1cnc[nH]1)C(=O)N1CCC[C@H]1C(=O)N[C@@H](CC)C(=O)N2 (stereo not given in full) | 15.4
4 | CCCC[C@@H]1NC(=O)[C@H](Cc2c[nH]c3ccccc23)NC(=O)[C@H]([C@H](C)CC)NC(=O)[C@@H]2CSSC[C@H](NC(=O)CN)C(=O)N[C@@H](CSSC[C@@H](C(=O)O)NC(=O)[C@H](Cc3ccc(O)cc3)NC1=O)C(=O)N[C@@H](CO)C(=O)N[C@@H](CCCC)C(=O)N1CCC[C@H]1C(=O)N1CCC[C@H]1C(=O)N2 | 51.8
5 | CCCC[C@@H]1NC(=O)[C@H](CC)NC(=O)[C@H]([C@H](C)CC)NC(=O)[C@@H]2CSSC[C@H](NC(=O)CN)C(=O)N[C@@H](CSSC[C@@H](C(=O)O)NC(=O)[C@@H]3CCCN3C1=O)C(=O)N[C@@H](CO)C(=O)N[C@@H](Cc1cnc[nH]1)C(=O)N1CCC[C@H]1C(=O)N[C@@H](CC)C(=O)N2 | 36.2
6 | CCCC[C@@H]1NC(=O)[C@H](Cc2c[nH]c3ccccc23)NC(=O)[C@H](Cc2ccccc2)NC(=O)[C@@H]2CSSC[C@H](NC(=O)CN)C(=O)N[C@@H](CSSC[C@@H](C(=O)O)NC(=O)[C@H](Cc3ccc(O)cc3)NC1=O)C(=O)N[C@@H](CO)C(=O)N[C@@H](CCCC)C(=O)N1CCC[C@H]1C(=O)N[C@@H](CC)C(=O)N2 (H-GCCS[Nle]P[Abu]CFW[Nle]YC-OH; disulfide 2-8, 3-13) | 76
7 | CCCC[C@@H]1NC(=O)[C@H](CO)NC(=O)[C@@H]2CSSC[C@@H](C(=O)O)NC(=O)[C@@H]3CCCN3C(=O)[C@H](CCC)NC(=O)[C@H](CC)NC(=O)[C@H]([C@H](C)CC)NC(=O)[C@H](CSSC[C@H](NC(=O)CN)C(=O)N2)NC(=O)[C@H](CC)NC(=O)[C@@H]2CCCN2C1=O | 19.2
8 | CCC[C@@H]1NC(=O)[C@H](Cc2c[nH]c3ccccc23)NC(=O)[C@H]([C@H](C)CC)NC(=O)[C@@H]2CSSC[C@H](NC(=O)CN)C(=O)N[C@@H](CSSC[C@@H](C(=O)O)NC(=O)[C@@H]3CCCN3C1=O)C(=O)N[C@@H](CO)C(=O)N[C@@H](Cc1cnc[nH]1)C(=O)N1CCC[C@H]1C(=O)N[C@@H](CC)C(=O)N2 | 38.7
9 | CCC[C@@H]1NC(=O)[C@H](CC)NC(=O)[C@H]([C@H](C)CC)NC(=O)[C@@H]2CSSC[C@H](NC(=O)CN)C(=O)N[C@@H](CSSC[C@@H](C(=O)O)NC(=O)[C@@H]3CCCN3C1=O)C(=O)N[C@@H](CO)C(=O)N[C@@H](Cc1cnc[nH]1)C(=O)N1CCC[C@H]1C(=O)N1CCC[C@H]1C(=O)N2 | 45.1
10 | CCCC[C@@H]1NC(=O)[C@H](CC)NC(=O)[C@H]([C@H](C)CC)NC(=O)[C@@H]2CSSC[C@H](NC(=O)CN)C(=O)N[C@@H](CSSC[C@@H](C(=O)O)NC(=O)[C@H](Cc3ccc(O)cc3)NC1=O)C(=O)N[C@@H](CO)C(=O)N[C@@H](CCCC)C(=O)N1CCC[C@H]1C(=O)N[C@@H](CC)C(=O)N2 | 72.6
11 | CCCC[C@@H]1NC(=O)[C@H](Cc2c[nH]c3ccccc23)NC(=O)[C@H](Cc2ccccc2)NC(=O)[C@@H]2CSSC[C@H](NC(=O)CN)C(=O)N[C@@H](CSSC[C@@H](C(=O)O)NC(=O)[C@H](Cc3ccc(O)cc3)NC1=O)C(=O)N[C@@H](CO)C(=O)N[C@@H](CCCC)C(=O)N1CCC[C@H]1C(=O)N1CCC[C@H]1C(=O)N2 (H-GCCS[Nle]PPCFW[Nle]YC-OH; disulfide 2-8, 3-13) | 60.2
12 | CCCC[C@@H]1NC(=O)[C@H](CO)NC(=O)[C@@H]2CSSC[C@@H](C(=O)O)NC(=O)[C@H](Cc3ccc(O)cc3)NC(=O)[C@H](CCC)NC(=O)[C@H](Cc3c[nH]c4ccccc34)NC(=O)[C@H](Cc3ccccc3)NC(=O)[C@H](CSSC[C@H](NC(=O)CN)C(=O)N2)NC(=O)[C@@H]2CCCN2C(=O)[C@@H]2CCCN2C1=O (H-GCCS[Nle]PPCFW[Nva]YC-OH; disulfide 2-8, 3-13) | 61.6
13 | CCC[C@@H]1NC(=O)[C@H](CC)NC(=O)[C@H](Cc2ccccc2)NC(=O)[C@@H]2CSSC[C@H](NC(=O)CN)C(=O)N[C@@H](CSSC[C@@H](C(=O)O)NC(=O)[C@@H]3CCCN3C1=O)C(=O)N[C@@H](CO)C(=O)N[C@@H](Cc1cnc[nH]1)C(=O)N1CCC[C@H]1C(=O)N[C@@H](CC)C(=O)N2 (H-GCCSHP[Abu]CF[Abu][Nva]PC-OH; disulfide 2-8, 3-13) | 47
14 | CCC[C@@H]1NC(=O)[C@H](Cc2c[nH]c3ccccc23)NC(=O)[C@H](Cc2ccccc2)NC(=O)[C@@H]2CSSC[C@H](NC(=O)CN)C(=O)N[C@@H](CSSC[C@@H](C(=O)O)NC(=O)[C@@H]3CCCN3C1=O)C(=O)N[C@@H](CO)C(=O)N[C@@H](Cc1cnc[nH]1)C(=O)N1CCC[C@H]1C(=O)N[C@@H](CC)C(=O)N2 (H-GCCSHP[Abu]CFW[Nva]PC-OH; disulfide 2-8, 3-13) | 36.2
15 | CCCC[C@@H]1NC(=O)[C@H](Cc2c[nH]c3ccccc23)NC(=O)[C@H]([C@H](C)CC)NC(=O)[C@@H]2CSSC[C@H](NC(=O)CN)C(=O)N[C@@H](CSSC[C@@H](C(=O)O)NC(=O)[C@@H]3CCCN3C1=O)C(=O)N[C@@H](CO)C(=O)N[C@@H](Cc1cnc[nH]1)C(=O)N1CCC[C@H]1C(=O)N1CCC[C@H]1C(=O)N2 | 10.1
16 | CCC[C@@H]1NC(=O)[C@H](Cc2c[nH]c3ccccc23)NC(=O)[C@H](Cc2ccccc2)NC(=O)[C@@H]2CSSC[C@H](NC(=O)CN)C(=O)N[C@@H](CSSC[C@@H](C(=O)O)NC(=O)[C@H](Cc3ccc(O)cc3)NC1=O)C(=O)N[C@@H](CO)C(=O)N[C@@H](Cc1cnc[nH]1)C(=O)N1CCC[C@H]1C(=O)N1CCC[C@H]1C(=O)N2 (H-GCCSHPPCFW[Nva]YC-OH; disulfide 2-8, 3-13) | 47.8
17 | CCCC[C@@H]1NC(=O)[C@H](CO)NC(=O)[C@@H]2CSSC[C@@H](C(=O)O)NC(=O)[C@@H]3CCCN3C(=O)[C@H](CCC)NC(=O)[C@H](Cc3c[nH]c4ccccc34)NC(=O)[C@H]([C@H](C)CC)NC(=O)[C@H](CSSC[C@H](NC(=O)CN)C(=O)N2)NC(=O)[C@H](CC)NC(=O)[C@@H]2CCCN2C1=O | 44.8
18 | CCCC[C@@H]1NC(=O)[C@H](Cc2c[nH]c3ccccc23)NC(=O)[C@H](Cc2ccccc2)NC(=O)[C@@H]2CSSC[C@H](NC(=O)CN)C(=O)N[C@@H](CSSC[C@@H](C(=O)O)NC(=O)[C@@H]3CCCN3C1=O)C(=O)N[C@@H](CO)C(=O)N[C@@H](Cc1cnc[nH]1)C(=O)N1CCC[C@H]1C(=O)N1CCC[C@H]1C(=O)N2 (H-GCCSHPPCFW[Nle]PC-OH; disulfide 2-8, 3-13) | 15.3
19 | CCCC[C@@H]1NC(=O)[C@H](CC)NC(=O)[C@H]([C@H](C)CC)NC(=O)[C@@H]2CSSC[C@H](NC(=O)CN)C(=O)N[C@@H](CSSC[C@@H](C(=O)O)NC(=O)[C@H](Cc3ccc(O)cc3)NC1=O)C(=O)N[C@@H](CO)C(=O)N[C@@H](Cc1cnc[nH]1)C(=O)N1CCC[C@H]1C(=O)N1CCC[C@H]1C(=O)N2 | 67.2
20 | CCCC[C@@H]1NC(=O)[C@H](CC)NC(=O)[C@H](Cc2ccccc2)NC(=O)[C@@H]2CSSC[C@H](NC(=O)CN)C(=O)N[C@@H](CSSC[C@@H](C(=O)O)NC(=O)[C@@H]3CCCN3C1=O)C(=O)N[C@@H](CO)C(=O)N[C@@H](CCCC)C(=O)N1CCC[C@H]1C(=O)N1CCC[C@H]1C(=O)N2 (H-GCCS[Nle]PPCF[Abu][Nle]PC-OH; disulfide 2-8, 3-13) | 54.6
21 | CCCC[C@@H]1NC(=O)[C@H](Cc2c[nH]c3ccccc23)NC(=O)[C@H](Cc2ccccc2)NC(=O)[C@@H]2CSSC[C@H](NC(=O)CN)C(=O)N[C@@H](CSSC[C@@H](C(=O)O)NC(=O)[C@H](Cc3ccc(O)cc3)NC1=O)C(=O)N[C@@H](CO)C(=O)N[C@@H](Cc1cnc[nH]1)C(=O)N1CCC[C@H]1C(=O)N1CCC[C@H]1C(=O)N2 (H-GCCSHPPCFW[Nle]YC-OH; disulfide 2-8, 3-13) | 44
22 | CCCC[C@@H]1NC(=O)[C@H](CO)NC(=O)[C@@H]2CSSC[C@@H](C(=O)O)NC(=O)[C@H](Cc3ccc(O)cc3)NC(=O)[C@H](CCC)NC(=O)[C@H](Cc3c[nH]c4ccccc34)NC(=O)[C@H](Cc3ccccc3)NC(=O)[C@H](CSSC[C@H](NC(=O)CN)C(=O)N2)NC(=O)[C@H](CC)NC(=O)[C@@H]2CCCN2C1=O (H-GCCS[Nle]P[Abu]CFW[Nva]YC-OH; disulfide 2-8, 3-13) | 67.9
23 | CCCC[C@@H]1NC(=O)[C@H](Cc2c[nH]c3ccccc23)NC(=O)[C@H]([C@H](C)CC)NC(=O)[C@@H]2CSSC[C@H](NC(=O)CN)C(=O)N[C@@H](CSSC[C@@H](C(=O)O)NC(=O)[C@H](Cc3ccc(O)cc3)NC1=O)C(=O)N[C@@H](CO)C(=O)N[C@@H](Cc1cnc[nH]1)C(=O)N1CCC[C@H]1C(=O)N1CCC[C@H]1C(=O)N2 | 43.9
24 | CCCC[C@@H]1NC(=O)[C@H](Cc2c[nH]c3ccccc23)NC(=O)[C@H]([C@H](C)CC)NC(=O)[C@@H]2CSSC[C@H](NC(=O)CN)C(=O)N[C@@H](CSSC[C@@H](C(=O)O)NC(=O)[C@H](Cc3ccc(O)cc3)NC1=O)C(=O)N[C@@H](CO)C(=O)N[C@@H](Cc1cnc[nH]1)C(=O)N1CCC[C@H]1C(=O)N[C@@H](CC)C(=O)N2 | 55.7
25 | CCCC[C@@H]1NC(=O)[C@H](CO)NC(=O)[C@@H]2CSSC[C@@H](C(=O)O)NC(=O)[C@@H]3CCCN3C(=O)[C@H](CCC)NC(=O)[C@H](Cc3c[nH]c4ccccc34)NC(=O)[C@H]([C@H](C)CC)NC(=O)[C@H](CSSC[C@H](NC(=O)CN)C(=O)N2)NC(=O)[C@@H]2CCCN2C(=O)[C@@H]2CCCN2C1=O | 38.9
